Reference: ChEMBL document CHEMBL3784969, “Pharmacokinetics of flutamide in patients with renal insufficiency” (Br J Clin Pharmacol, 1999)

Key:
[1] = test system: Homo sapiens; assay: AUClast in patient (3 patients) with renal insufficiency at 250 mg, po assessed as hydroxy flutamide administered as single dose by gas chromatography; assay type: ADME, organism-based; set-up: dose 250 mg, time 0 - last, route oral; details: in vivo
[2] = Tmax in patient (4 patients) with renal insufficiency at 250 mg, po administered as single dose by gas chromatography; assay type: ADME, organism-based; details: human, in vivo
How it was run: (§1)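 Males grouped by 24 h CLcr normalised to body surface area (>80, 50–80, 30–49, 5–29 ml min−1 1.73 m−2), fasted 10 h pre-dose and 4 h post-dose, given a single oral 250 mg flutamide dose. Plasma sampled 0–96 h; urine collected in blocks to 96 h. Flutamide and hydroxyflutamide measured by GC with electron-capture detection. Renal CL = Ae(0,96 h)/AUC(0,96 h); t1/2 = 0.693/λz.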

[3] = AUClast in patient (4 patients) with renal insufficiency at 250 mg, po administered as single dose by gas chromatography; assay type: ADME, organism-based; set-up: dose 250 mg, time 0 - last, route oral; details: human, in vivo
[4] = test system: Homo sapiens; assay: Final time point in terminal phase in patient (4 patients) with renal insufficiency at 250 mg, po administered as single dose by gas chromatography; assay type: ADME, organism-based; details: in vivo; how it was run: as §1
[5] = Drug excretion in urine of patient (4 patients) with renal insufficiency at 250 mg, po administered as single dose by gas chromatography; assay type: ADME, organism-based; details: human, in vivo; how it was run: as §1
[6] = Renal clearance in patient (4 patients) with renal insufficiency at 250 mg, po administered as single dose by gas chromatography; assay type: ADME, organism-based, Kidney; details: human, in vivo; how it was run: as §1
[7] = test system: Homo sapiens; assay: AUC (0 to 96 hrs) in patient (4 patients) with renal insufficiency at 250 mg, po assessed as hydroxy flutamide administered as single dose by gas chromatography; assay type: ADME, organism-based; set-up: dose 250 mg, time < 96 hr, route oral; details: in vivo
[8] = test system: Homo sapiens; assay: Final time point in terminal phase in patient (4 patients) with renal insufficiency assessed as hydroxy flutamide at 250 mg, po administered as single dose by gas chromatography; assay type: ADME, organism-based; details: in vivo; how it was run: as §1
[9] = Cmax in patient (6 patients) with renal insufficiency at 250 mg, po administered as single dose 4 hrs prior to hemodialysis treatment measured at starting time of dialysis and post dialysis treatment by gas chromatography; assay type: ADME, organism-based; set-up: dose 250 mg, route oral; details: human, in vivo
[10] = AUClast in patient (6 patients) with renal insufficiency at 250 mg, po administered as single dose 4 hrs prior to hemodialysis treatment measured at starting time of dialysis and post dialysis treatment by gas chromatography; assay type: ADME, organism-based; set-up: dose 250 mg, route oral, time 0 - last; details: human, in vivo
[11] = test system: Homo sapiens; assay: AUClast in patient (6 patients) with renal insufficiency assessed as hydroxy flutamide at 250 mg, po administered as single dose 4 hrs prior to hemodialysis treatment measured at starting time of dialysis and post dialysis treatment by gas chromatography; assay type: ADME, organism-based; set-up: dose 250 mg, time 0 - last, route oral; details: in vivo
[12] = test system: Homo sapiens; assay: Terminal half life in patient (6 patients) with renal insufficiency assessed as hydroxy flutamide at 250 mg, po administered as single dose 4 hrs prior to hemodialysis treatment measured at starting time of dialysis and post dialysis treatment by gas chromatography; assay type: ADME, organism-based; details: in vivo
How it was run: (§2)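 Group V haemodialysis males (CLcr <5 ml min−1 1.73 m−2). Single oral 250 mg flutamide (two 125 mg capsules) right after HD; after 14-day washout, same dose 4 h before HD lasting 2–4 h. Venous samples to 48 h, arterial/venous during HD, dialysate in hourly blocks. GC with 63Ni electron-capture detection. CL(HD) = dialysate Ae(HD)/arterial AUC(HD); renal CL = Ae(0,48)/AUC(0,48 h).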

[13] = test system: Homo sapiens; assay: Clearance in patient (6 patients) with renal insufficiency assessed as hydroxy flutamide at 250 mg, po administered as single dose 4 hrs prior to hemodialysis treatment measured during dialysis treatment by gas chromatography; assay type: ADME, organism-based; details: in vivo; how it was run: as §2
[14] = AUC (0 to 24 hrs) in patient (6 patients) with renal insufficiency at 250 mg, po administered as single dose by gas chromatography; assay type: ADME, organism-based; set-up: dose 250 mg, time < 24 hr, route oral; details: human, in vivo
[15] = Renal clearance in patient (6 patients) with renal insufficiency at 250 mg, po administered as single dose by gas chromatography; assay type: ADME, organism-based, Kidney; details: human, in vivo; how it was run: as §1
[16] = test system: Homo sapiens; assay: Final time point in terminal phase in patient (6 patients) with renal insufficiency at 250 mg, po administered as single dose by gas chromatography; assay type: ADME, organism-based; details: in vivo; how it was run: as §1
[17] = test system: Homo sapiens; assay: Tmax in patient (6 patients) with renal insufficiency assessed as hydroxy flutamide at 250 mg, po administered as single dose by gas chromatography; assay type: ADME, organism-based; details: in vivo; how it was run: as §1
[18] = test system: Homo sapiens; assay: AUClast in patient (6 patients) with renal insufficiency at 250 mg, po assessed as hydroxy flutamide administered as single dose by gas chromatography; assay type: ADME, organism-based; set-up: dose 250 mg, time 0 - last, route oral; details: in vivo
[19] = test system: Homo sapiens; assay: Final time point in terminal phase in patient (6 patients) with renal insufficiency assessed as hydroxy flutamide at 250 mg, po administered as single dose by gas chromatography; assay type: ADME, organism-based; details: in vivo; how it was run: as §1
[20] = test system: Homo sapiens; assay: Renal clearance in patient (6 patients) with renal insufficiency assessed as hydroxy flutamide at 250 mg, po administered as single dose by gas chromatography; assay type: ADME, organism-based, Kidney; details: in vivo; how it was run: as §1
[21] = test system: Homo sapiens; assay: Toxicity in patient with renal insufficiency assessed as level of lactic dehydrogenase at 250 mg, po administered as single dose (reference value: 85 to 220 IU/l); assay type: organism-based; details: in vivo
How it was run: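 Male subjects were grouped by creatinine clearance: normal renal function, graded impairment, or chronic haemodialysis. Each received a single oral dose as two 125 mg capsules while fasted. Serum lactic dehydrogenase was measured pre-dose and at follow-up and read against the 85–220 IU l−1 normal range.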

[22] = Plasma protein binding in healthy geriatric volunteer by equilibrium dialysis method; assay type: ADME, cell-free; details: human, read-out: PPB
[23] = test system: Homo sapiens; assay: Final time point in terminal phase in patient (7 patients) with renal insufficiency at 250 mg, po administered as single dose by gas chromatography; assay type: ADME, organism-based; details: in vivo; how it was run: as §1
[24] = test system: Homo sapiens; assay: Cmax in patient (7 patients) with renal insufficiency assessed as hydroxy flutamide at 250 mg, po administered as single dose by gas chromatography; assay type: ADME, organism-based; set-up: dose 250 mg, route oral; details: in vivo
[25] = test system: Homo sapiens; assay: Tmax in patient (7 patients) with renal insufficiency assessed as hydroxy flutamide at 250 mg, po administered as single dose by gas chromatography; assay type: ADME, organism-based; details: in vivo; how it was run: as §1
[26] = test system: Homo sapiens; assay: AUC (0 to 24 hrs) in patient (7 patients) with renal insufficiency assessed as hydroxy flutamide at 250 mg, po administered as single dose by gas chromatography; assay type: ADME, organism-based; set-up: dose 250 mg, time < 24 hr, route oral; details: in vivo
[27] = test system: Homo sapiens; assay: AUClast in patient (7 patients) with renal insufficiency at 250 mg, po assessed as hydroxy flutamide administered as single dose by gas chromatography; assay type: ADME, organism-based; set-up: dose 250 mg, time 0 - last, route oral; details: in vivo
[28] = Cmax in patient (3 patients) with renal insufficiency at 250 mg, po administered as single dose by gas chromatography; assay type: ADME, organism-based; set-up: dose 250 mg, route oral; details: human, in vivo
[29] = Tmax in patient (3 patients) with renal insufficiency at 250 mg, po administered as single dose by gas chromatography; assay type: ADME, organism-based; details: human, in vivo; how it was run: as §1
[30] = AUC (0 to 96 hrs) in patient (3 patients) with renal insufficiency at 250 mg, po administered as single dose by gas chromatography; assay type: ADME, organism-based; set-up: time < 96 hr, dose 250 mg, route oral; details: human, in vivo
[31] = AUClast in patient (3 patients) with renal insufficiency at 250 mg, po administered as single dose by gas chromatography; assay type: ADME, organism-based; set-up: dose 250 mg, time 0 - last, route oral; details: human, in vivo
[32] = test system: Homo sapiens; assay: Final time point in terminal phase in patient (3 patients) with renal insufficiency at 250 mg, po administered as single dose by gas chromatography; assay type: ADME, organism-based; details: in vivo; how it was run: as §1
[33] = Renal clearance in patient (3 patients) with renal insufficiency at 250 mg, po administered as single dose by gas chromatography; assay type: ADME, organism-based, Kidney; details: human, in vivo; how it was run: as §1
[34] = test system: Homo sapiens; assay: Cmax in patient (3 patients) with renal insufficiency assessed as hydroxy flutamide at 250 mg, po administered as single dose by gas chromatography; assay type: ADME, organism-based; set-up: dose 250 mg, route oral; details: in vivo

In the case of `CC(C)C(=O)Nc1ccc([N+](=O)[O-])c(C(F)(F)F)c1` [FLUTAMIDE], the AUClast [1] is reported as 6843 ng·h/mL, the Tmax [2] is reported as 1 h and the AUC(0-t) [3] is reported as 79 ng·h/mL. The Time [4] was 5 h, the Drug excretion [5] was 30 µg and the CL renal [6] was 4 mL/min. It also gave an AUC [7] of 6499 ng·h/mL, a Time [8] of 56 h and a Cmax [9] of 81 ng/mL. The AUC(0-t) at 4 h [10] was 179 ng·h/mL, the AUClast [11] was 5862 ng·h/mL and the “beta t1/2” value [12] was 8 h. The CL [13] was 21 mL/min, the AUC(0-t) at 24 h [14] was 96.4 ng·h/mL and the CL renal [15] was 7.1 mL/min. The Time [16] was 4.4 h, the Tmax [17] was 1.9 h and the AUClast [18] was 5476 ng·h/mL. It also gave a Time [19] of 46 h, a CL [20] of 0.36 mL/min and an Activity [21] of 144 IU/L. For the same compound, the fraction unbound [22] was < 0.06, the Time [23] was 3.6 h and the Cmax [24] was 967 ng/mL. The Tmax [25] was 2.3 h, the AUC [26] was 4663 ng·h/mL and the AUClast [27] was 4928 ng·h/mL. It also gave a Cmax [28] of 41 ng/mL, a Tmax [29] of 2 h and an AUC(0-t) at 96 h [30] of 98 ng·h/mL. It also gave an AUC(0-t) [31] of 74 ng·h/mL, a Time [32] of 6 h and a CL renal [33] of 2 mL/min. For the same compound, the Cmax [34] was 902 ng/mL.
